Experimental data reported in ChEMBL document CHEMBL1649119, “Daptomycin pharmacokinetics in adult oncology patients with neutropenic fever” (Antimicrob Agents Chemother, 2009).

Tests used:
Assay type in all cases: ADME, organism-based
[1] = Clearance in healthy human subjects at 10 mg/kg, iv administered as 30 mins infusion every 24 hrs measured on day 1; set-up: dose 10 mg/kg, route intravenous; conditions: in vivo
[2] = Cmax in healthy human subjects at 10 mg/kg, iv administered as 30 mins infusion every 24 hrs measured on day 14; set-up: dose 10 mg/kg, route intravenous; conditions: in vivo
[3] = AUC (0 to infinity) in healthy human subjects at 8 mg/kg, iv administered as 30 mins infusion every 24 hrs measured on day 4; set-up: dose 8 mg/kg, route intravenous, time infinity; conditions: plasma
[4] = Drug excretion in old healthy human urine assessed as unchanged drug at 4 mg/kg, iv administered as single dose 30 mins infusion; set-up: dose 4 mg/kg, route intravenous; conditions: read-out: Drug uptake
[5] = Cmax in cancer patient with neutropenic fever at 6 mg/kg, iv administered as 30 mins infusion every 24 hrs; set-up: dose 6 mg/kg, route intravenous; conditions: human, in vivo
In short: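 First 6 mg/kg dose given over 30 min IV (q24h) to 29 neutropenic febrile adult cancer patients. Serial plasma was taken predose, at end of infusion, and at 0.5–24 h. Total concentration was measured by validated HPLC (limit of detection 1 μg/ml). Cmax is the observed peak value, reported as mean ± SD and range.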

[6] = Half life in adult human subjects at 6 mg/kg, iv administered as single dose 30 mins infusion; set-up: dose 6 mg/kg, route intravenous; conditions: in vivo
[7] = Half life in healthy human at 8 mg/kg, iv administered as 30 mins infusion every 24 hrs measured on day 14; set-up: dose 8 mg/kg, route intravenous; conditions: in vivo
[8] = AUC (0 to tau) in healthy human subjects at 6 mg/kg, iv administered as 30 mins infusion every 24 hrs measured on days 1-3; set-up: dose 6 mg/kg, route intravenous; conditions: plasma
[9] = Cmax in healthy human subjects at 8 mg/kg, iv administered as 30 mins infusion every 24 hrs measured on day 4; set-up: dose 8 mg/kg, route intravenous; conditions: in vivo
[10] = Clearance in healthy human at 8 mg/kg, iv administered as 30 mins infusion every 24 hrs measured on day 1; set-up: dose 8 mg/kg, route intravenous; conditions: in vivo
[11] = AUC ( 0 to infinity) in cancer patient with neutropenic fever at 6 mg/kg, iv administered as 30 mins infusion every 24 hrs; set-up: time infinity, dose 6 mg/kg, route intravenous; conditions: human, plasma
In short: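 Adult oncology patients with neutropenic fever (n = 29) received 6 mg/kg by total body weight as a 30-min IV infusion. Plasma was sampled predose, at end of infusion, and at 0.5, 1, 2, 4, 8, 12 and 24 h. Total drug was measured by validated HPLC (linear 1–100 μg/ml). Noncompartmental analysis: AUC0-24 by linear trapezoidal rule, plus last concentration/λz. Mean ± SD.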

[12] = Mean residence time in healthy human at 4 mg/kg, iv administered as single dose 30 mins infusion; set-up: dose 4 mg/kg, route intravenous; conditions: in vivo
[13] = Half life in old healthy human at 4 mg/kg, iv administered as single dose 30 mins infusion; set-up: dose 4 mg/kg, route intravenous; conditions: in vivo
[14] = Apparent volume of distribution during terminal phase in healthy human at 4 mg/kg, iv administered as 30 mins infusion every 24 hrs measured on day 1; set-up: dose 4 mg/kg, route intravenous; conditions: in vivo
[15] = Half life in healthy human subjects at 12 mg/kg, iv administered as 30 mins infusion every 24 hrs measured on day 14; set-up: dose 12 mg/kg, route intravenous; conditions: in vivo
[16] = Clearance in healthy human at 4 mg/kg, iv administered as 30 mins infusion every 24 hrs measured on day 7; set-up: dose 4 mg/kg, route intravenous; conditions: in vivo
[17] = Half life in healthy human at 4 mg/kg, iv administered as 30 mins infusion every 24 hrs measured on day 7; set-up: dose 4 mg/kg, route intravenous; conditions: in vivo
[18] = Plasma concentration in morbidly obese adult human at 4 mg/kg, iv administered as single dose 30 mins infusion measured after 24 hrs; set-up: dose 4 mg/kg, route intravenous
[19] = Clearance in healthy human at 4 mg/kg, iv administered as 30 mins infusion every 24 hrs measured on day 1; set-up: dose 4 mg/kg, route intravenous; conditions: in vivo
[20] = Plasma concentration in nonobese adult human at 4 mg/kg, iv administered as single dose 30 mins infusion measured after 24 hrs; set-up: dose 4 mg/kg, route intravenous
[21] = Clearance in healthy adult human at 6 mg/kg, iv administered as single dose 30 mins infusion; set-up: dose 6 mg/kg, route intravenous; conditions: in vivo
[22] = Clearance in healthy human subjects at 8 mg/kg, iv administered as 30 mins infusion every 24 hrs measured on day 4; set-up: dose 8 mg/kg, route intravenous; conditions: in vivo

CCCCCCCCCC(=O)N[C@@H](Cc1c[nH]c2ccccc12)C(=O)N[C@H](CC(N)=O)C(=O)N[C@@H](CC(=O)O)C(=O)N[C@@H]1C(=O)NCC(=O)N[C@@H](CCCN)C(=O)N[C@@H](CC(=O)O)C(=O)N[C@H](C)C(=O)N[C@@H](CC(=O)O)C(=O)NCC(=O)N[C@H](CO)C(=O)N[C@@H]([C@H](C)CC(=O)O)C(=O)N[C@@H](CC(=O)c2ccccc2N)C(=O)O[C@@H]1C
clearance [1]: 0.165 mL/min/kg | Cmax [2]: 139000 ng/mL | AUC(0-inf) [3]: 858 µg·h/mL | dose excreted at 0.5 h [4]: 34.3% | Cmax [5]: 48900 ng/mL | half-life [6]: 9.44 h | half-life [7]: 8.9 h | AUC tau [8]: 645 µg·h/mL | Cmax [9]: 123000 ng/mL | clearance [10]: 0.12 mL/min/kg | AUC(0-inf) [11]: 427 µg·h/mL | MRT [12]: 10.9 h | half-life [13]: 11.8 h | Vd [14]: 0.101 L/kg | half-life [15]: 7.9 h | clearance [16]: 0.138 mL/min/kg | half-life [17]: 8.1 h | concentration at 24 h [18]: 5880 ng/mL | clearance [19]: 0.16 mL/min/kg | concentration at 24 h [20]: < 3300 ng/mL | clearance [21]: 0.171 mL/min/kg | clearance [22]: 0.15 mL/min/kg
